pIC50: −log10 of the molar value.
Columns and labels:
HT-29 = assay: Cytotoxicity against human HT-29 cells after 48 hrs by MTT assay; type: functional, cell-based; conditions: HT-29, 48 h
Method in brief: (§1)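 Cells grown in DMEM with 10% FBS at 37 °C under humidified 5% CO2. HeLa seeded at 3,000/well and HT29 at 12,500/well, then allowed 24 h before exposure to varying compound concentrations for 48 h. Viability read by MTT; IC50 values derived from duplicate experiments.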

HeLa = assay: Cytotoxicity against human HeLa cells after 48 hrs by MTT assay; type: functional, cell-based; method in brief: as §1

| Compound | pIC50 (HT-29) | pIC50 (HeLa) |
| --- | --- | --- |
| CO[C@@H]1[C@@H](OC)[C@H](C)O[C@@H](O[C@@H]2C[C@H]3O[C@@](O)(C2)[C@@H](C)C(=O)O[C@@H](/C=C/C=C/Br)C[C@@H](C)/C=C\C[C@H](O)[C@@H]3C)[C@@H]1OC | 4.42 | 4.48 |
| CO[C@@H]1[C@@H](OC)[C@H](C)O[C@@H](O[C@@H]2C[C@@H]3CC[C@@H](C)[C@H](O)C[C@@](C)(CC/C=C/C=C/Br)OC(=O)C[C@](O)(C2)O3)[C@@H]1OC | 4.89 | 5.03 |
| CO[C@@H]1[C@@H](OC)[C@H](C)O[C@@H](O[C@@H]2C[C@@H]3CC[C@@H](C)[C@H](O)C[C@@](C)(CC/C=C/C=C\Br)OC(=O)C[C@](O)(C2)O3)[C@@H]1OC | < 4.00 | 4.28 |
| CC[C@H](C)[C@@H]1NC(=O)CNC(=O)c2csc(n2)[C@H](C(C)C)OC(=O)C(C)(C)[C@H](CCCC(C)(Cl)Cl)OC(=O)c2csc1n2 [27-DEOXYLYNGBYABELLIN A] | 7.92 | 8.14 |
| CC[C@H](C)[C@@H]1NC(=O)CNC(=O)c2csc(n2)[C@H](C(C)(C)O)OC(=O)C(C)(C)[C@H](CCCC(C)(Cl)Cl)OC(=O)c2csc1n2 [LYNGBYABELLIN A] | 7.33 | 7.66 |
| CC(C)[C@@H]1NC(=O)CNC(=O)[C@@H]2CSC(=N2)[C@H](C(C)(C)O)OC(=O)C(C)(C)[C@H](CCCC(C)(Cl)Cl)OC(=O)c2csc1n2 [LYNGBYABELLIN B] | 5.96 | 6.15 |
| CCCC(=O)N[C@@H](C(C)C)[C@@H](CC(=O)O[C@@H]1COC(=O)c2csc(n2)[C@@H]([C@@](C)(O)CC)OC(=O)[C@@H](C)[C@H](CCCC(C)(Cl)Cl)OC(=O)c2csc1n2)OC(C)=O [LYNGBYABELLIN J] | 7.27 | 7.39 |
| CO[C@@H]1[C@@H](OC)[C@H](C)O[C@@H](O[C@@H]2C[C@H]3O[C@@](O)(C2)[C@H](C)C(=O)O[C@@H](/C=C/C=C/Br)C[C@@H](C)/C=C\C[C@H](O)[C@@H]3C)[C@@H]1OC [LYNGBYALOSIDE] | 4.43 | 4.46 |

From ChEMBL document CHEMBL1221344, “Cytotoxic halogenated macrolides and modified peptides from the apratoxin-producing marine cyanobacterium Lyngbya bouillonii from Guam” (J Nat Prod, 2010)
